Experimental findings from the RNAGym collection of RNA variant scans (doi:10.1126/science.aae0568) are described below.

B1: tRNA (parent)
chain: GUUCCGUUGGCGUAAUGGUAACGCGUCUCCCUCCUAAGGAGAAGACUGCGGGUUCGAGUCCCGUACGGAACG

Fewer inactive variants are shown than the library holds.

This data set covers variants of B1. The data set can be described thus: yeast fitness relative to wild type (ratio to wild type); higher = fitter; tRNA-Arg(CCU), competitive growth, 37 C, YPD. The method, boiled down: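 Start and end populations of a pooled competition were compared by 100-nucleotide paired-end sequencing of gene amplicons. The Saccharomyces cerevisiae strains carried tRNA-Arg(CCU) gene variants at the native genomic locus, synthesised with a 3% per-site mutation rate at 69 sites, and competed in YPD at 37°C for 24 hours in six parallel replicates. Darwinian fitness relative to wild type was based on the change in genotype frequencies. Genotypes required ≥ 100 starting reads, and estimates < 0.5 were set to 0.5.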
GUUCCGUUGGCGUCAUGGUAAAGCGUCUCCCUCCUAAGGAGAAGACUGCGGGUUCGAGCCCAGUACGGAACG: the yeast fitness was at most 0.5.
On to GUUCCGUUGGCGUCAUGGUAACGCGUCUCCCUCCUAAGGAGACGACUGCGGGUUCGGGUCCCGUAUGGAACG, for which the yeast fitness is at most 0.5.
For the variant GUUCCGUUGGCGUCAUGGUAAGGCGUCUCCCUCCUACGGAGAAGACUGCGGGUUCGAGUCCCGUACGGAACG, the yeast fitness was at most 0.5.
Turning to GUUCCGUUGGCGUCAUGGUAACGGGUCUCCCUCCUAAGGAGGAGACUGCGGGUUCGAGUCCCGUACGGAACG, the yeast fitness was at most 0.5.
As for GUUCCGUUGGCGUCAUGGUAACGCGUCUCCCUCCUAAGGAGUACACUGCGGGUUCGAGUCCCGUACGGAACG, the yeast fitness was at most 0.5.
Take GUUCCGUUGGCGUCAUGGUAACGCGUCUCCCUCCUAAGGAGAGGACUGCGGGUUCGAGCCCAGUACGGAACG: the yeast fitness is at most 0.5.
Consider GUUCCGUUGGCGUCAUGGUAACGAGUCUCCCUCCUAAGGAGAAGACUGCGGAAUCGCGUCCCGUACGGAACG, for which the yeast fitness was found to be 0.5.
In the case of GUUCCGUUGGCGUCAUGGUAACGCGUCUCCCUCCUAAGGAGAUGACUGCGGGUUCGAGUCUCGUACGGAACG it was at most 0.5.
Turning to GUUCCGUUGGCGUCAUGGUAACGAGUCUCCCGCCUAAGGACAAGACUGCGGGUUCGAGUCCCGUACGGAACG, the yeast fitness came to 0.501.
In the case of GUUCCGUUGGCGUCAUGGUAACGAGUCUCCCUCCUAAGGAGAAGACUGCGGGUUCGAGUCCCGUACAGAACG, the yeast fitness was at most 0.5.
As for GUUCCGUUGGCGUCAUGGUAACGCGUCUCCCUCCUAAGGAGUAGACUGCGGGUUGGAGUCCCGUACGGAACG, the yeast fitness was at most 0.5.
In the case of GUUCCGUUGGCGUCAUGGUAAGGCCUCUCCCUCCUAAGGAGAAAACUGCGGGUUCGAGUCCCGUACGGAACG it was at most 0.5; in that of GUUCCGUUGGCGUCAUGGUAACGAGUGUCCCUCCUAAGGAGAAGAGUGCGGGUUCGAGUCCCGUGCGGAACG, at most 0.5.
As to GUUCCGUUGGCGUCAUGGUAACGCGUCUCCCUCCUAAGGAGAAGACUGCGGGUUCGAGUCCCGUACGGGACG, the yeast fitness stood at 0.692.
In the case of GUUCCGUUGGCGUCAUGGUAACGAGUCUCCCUCCUAAGGAGAAGACUGCGGGUUCGAGUCCCGUACGGAACG it was at most 0.5.
GUUCCGUUGGCGUCAUGGUAACGCGUCUCCCUCCUAAGGAGGAGACCGCGGGUUCGAGUCCCGUACGGAACG: the yeast fitness is at most 0.5.
GUUCCGUUGGCGUCAUGGUAAUGCGUCUCCCUCCUAAGGAGAAGACUGCGGGUUCGAGUCCCGUAUGGAACG: the yeast fitness was at most 0.5.
In the case of GUUCCGUUGGCGUCAUGGUAACGCGUCUCCCUCCUAAGGAGAAGACUGCGGGUUCGUGUCUCGUACGGAACG, the yeast fitness is at most 0.5.
In the case of GUUCCGUUGGCGUCAUGGUAACGCGUCUCCCUCCUAAGGAGUAGACUGCGGGUUGGAGACCCGUACGGAACG, the yeast fitness is 0.612.
In the case of GUUCCGUUGGCGUCAUGGUAACGCGUCUCCCUCCUAAGGAGUAGACUGCGGGUUCGAGUGCCGUACGGAGCG it was at most 0.5; in that of GUUCCGUUGGCGUCAUGGUAAGGCCUCUCCCUCCUAAGGAGAAAACUGCGGGUUCGAGUCGCGUACGGAACG, 0.543; in that of GUUCCGUUGGCGUCAUGGUAAGGCGUCUCCCUCCUAAGGAGAAGACUGCGGGUUCGAGUCCCAUACGGAACG, 0.642.
Regarding GUUCCGUUGGCGUCAUGGUAACGCGUCUCCCUCCUAAGGAGAAGACUGCGGGUUCGCGUCCCGUACGGAACG, the yeast fitness turned out to be 0.516.
In the case of GUUCCGUUGGCGUCAUGGUAACGCGUCUCCCUCCUAAGGAGAAGUCUACGGGUUCGAGUCCCGUAGGGAACG it was at most 0.5; in that of GUUCCGUUGGCGUCAUGGUAAGGCGUCUCCCUCCUAAGGAGAAGACUGCGGGUUCGAGUCCCGUACGGAACG, 0.701.
As for GUUCCGUUGGCGUCAUGGUAAUGCGUCUCCCUCCUAAGGAGAAGACUGCGGGUUCGAGUCCCGUACGGAACG, the yeast fitness was 0.61.
Take GUUCCGUUGGCGUCAUGGUAACGCGUCUCCCUCCUAAGGAGAUGACUGCGGGUUCGAGUCCCCUACGGAACG: the yeast fitness is at most 0.5.
For the variant GUUCCGUUGGCGUCAUGGUAAAGCGUCUCCCUCCUAAGGAGAAGAAUGCGGGUUCGAGUCCCGCACGGAACG, the yeast fitness is at most 0.5.
As to GUUCCGUUGGCGUCAUGGUAACGCGUCUCCCUCCUAAGGAGAAGACUGCGGGUUCGAGUCCCGUGCGGUACG, the yeast fitness came to 0.634.
In the case of GUUCCGUUGGCGUCAUGGUAAAGCGUCUCCCUCCUAUGGAGAAGACUGCGGGUUCGAGUCCCGUACGGAACG, the yeast fitness was 0.646.
As to GUUCCGUUGGCGUCAUGGUAACGCGUCUCCCUCCUAAGGAGAGGACUGCGGGUUCGAGUCCCGUACGGCACG, the yeast fitness was at most 0.5.
For GUUCCGUUGGCGUCAUGGUAACGCGUCUCCCUCCUAAGGAGAAGUCUGCGGGUUCGAGUCCCGUACGGAGCG, the yeast fitness came to 0.561.
Consider GUUCCGUUGGCGUCAUGGUAACGCGUCUCCCUCCUAAGGAGAAGACUGCGGGUUCGGGUCCCGUACGGUACG, for which the yeast fitness was at most 0.5.
In the case of GUUCCGUUGGCGUCAUGGUAACGCGUCUCCCUCCUAAGGAGGAGACUGCGGGUUCGUGUCCCGUACGGAACG it was at most 0.5.
In the case of GUUCCGUUGGCGUCAUGGUAAGGCGGCUCCCUCCUAAGGAGAAGACUGCGGGUUAGAGUCCCGUGCGGAACG it was at most 0.5.
For GUUCCGUUGGCGUCAUGGUAACGCGUCUCCCUCCUAAGGAGAAGUCUGCCGGUUCGAGUCCCGUACGCAACG, the yeast fitness is at most 0.5.
For the variant GUUCCGUUGGCGUCAUGGUAAUGUGUCUCCCUCCUAAGGAGAAGACUGCGGGAUCGAGUCCCGUACGGAACG, the yeast fitness is at most 0.5.
In the case of GUUCCGUUGGCGUCAUGGUAACGCGUCUCCCUCCUAAGGAGAAGCCUGGGGGUCCGAGUCCCGUAUGGAACG it was at most 0.5.
